Values after ≈ are worked out from the molar mass of the structure shown. Active and inactive are the calls of the source. The rule behind the calls is not given here.
Tests used:
Human alphaherpesvirus 2 [1] = experiment: In vitro anti viral activity tested against HSV-2(Curtis) virus on Rabbit kidney cell cultures.; format: functional; details: Human alphaherpesvirus 2, kidney; read-out: ED50 (the source's name)
Procedure, shortened: (§1)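 Confluent primary rabbit kidney monolayers were preincubated with serial drug dilutions in EMEM with 2% fetal calf serum and neomycin. They were then challenged with about 10 TCID50 of HSV-1 Schooler or HSV-2 Curtis and incubated at 37 °C. Cytopathology was scored on day 5. ED50 is the concentration preventing cytopathology in half of the infected cultures.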

Human alphaherpesvirus 1 [2] = experiment: In vitro anti viral activity tested against HSV-1(Schooler) virus on Rabbit kidney cell cultures.; format: functional; details: Human alphaherpesvirus 1, kidney; read-out: ED50 (the source's name); procedure, shortened: as §1
Human alphaherpesvirus 2 [3] = experiment: In vitro anti viral activity tested against HSV-2(Curtis) virus on Rabbit kidney cell cultures; 25-50; format: functional; details: Human alphaherpesvirus 2, kidney; read-out: ED50 (the source's name); procedure, shortened: as §1
Human alphaherpesvirus 1 [4] = experiment: Efficacy was evaluated against Systemic HSV-1 infection in mice at a daily dose of 12.5 mg/kg administered subcutaneously; format: ADME, organism-based; parameters: dose 12.5 mg/kg, route subcutaneous; details: mouse, in vivo, sc
Procedure, shortened: (§2)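 ICR/Ha mice (10–20 g, mixed sex) were infected intraperitoneally with 50–100 LD50 of HSV-1 Schooler. Subcutaneous dosing of 0.1 mL twice daily for 4 days started immediately after infection. Groups were of about 10 mice. Survival was recorded daily for 15 days and reported as survivors/total and mean survival time (95% CI). Transformed survival times were compared with placebo-treated infected mice (p < 0.05).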

Human alphaherpesvirus 1 [5] = experiment: Efficacy was evaluated against Systemic HSV-1 infection in mice at a daily dose of 0.8 mg/kg administered subcutaneously; Tested mice 10; format: organism-based; parameters: dose 0.8 mg/kg, route subcutaneous; details: mouse, in vivo, sc; procedure, shortened: as §2
Human alphaherpesvirus 1 [6] = experiment: Efficacy was evaluated against Systemic HSV-1 infection in mice at a daily dose of 0.8 mg/kg administered subcutaneously; format: ADME, organism-based; parameters: dose 0.8 mg/kg, route subcutaneous; details: mouse, in vivo, sc; procedure, shortened: as §2
Human alphaherpesvirus 1 [7] = experiment: Efficacy was evaluated against Systemic HSV-1 infection in mice at a daily dose of 3.1 mg/kg administered subcutaneously; Tested mice 10; format: ADME, organism-based; parameters: dose 3.1 mg/kg, route subcutaneous; details: mouse, in vivo, sc; procedure, shortened: as §2
Human alphaherpesvirus 1 [8] = experiment: Efficacy was evaluated against Systemic HSV-1 infection in mice at a daily dose of 3.1 mg/kg administered subcutaneously; format: ADME, organism-based; parameters: dose 3.1 mg/kg, route subcutaneous; details: mouse, in vivo, sc; procedure, shortened: as §2
Human alphaherpesvirus 1 [9] = experiment: Evaluated for DNA polymerase inhibition activity against herpes simplex virus-1 (HSV-1); format: functional
Procedure, shortened: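 Step II mixture supplied the phosphorylated test material. Step I: compound with HSV-1 thymidine kinase, 4 h, 37 °C. Step II: then HSV-1-infected HeLa crude extract plus GMP kinase, overnight, 30 °C. A 20 μL sample went to a 1 h, 37 °C DNA polymerase assay at pH 8 with activated salmon sperm DNA, 0.05 mM each dNTP ([³H]dTTP) and infected HeLa extract. (NH₄)₂SO₄ 0.1 M was present for the viral enzyme and omitted for the cellular polymerases. Read-out: TCA-precipitable radioactivity.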

[10] = tested on: DNA polymerase (Homo sapiens); experiment: Evaluated for DNA polymerase inhibition activity against HeLa cells.
Human alphaherpesvirus 1 [11] = experiment: Efficacy was evaluated against Systemic HSV-1 infection in mice at a daily dose of 12.5 mg/kg administered subcutaneously; Tested mice 10; format: organism-based; parameters: dose 12.5 mg/kg, route subcutaneous; details: mouse, in vivo, sc; procedure, shortened: as §2
Human betaherpesvirus 5 = experiment: In vitro anti viral activity tested against HCMV(AD169) virus on MRC-5 cell monolayers; NA=Not active at 25 ug/mL; format: functional, organism-based; details: MRC5
Procedure, shortened: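 MRC-5 monolayers were infected with HCMV AD169 for 1 h at 37 °C. Compound diluted in maintenance medium was then added and incubation continued for 7 days at 37 °C. Monolayers were stained and plaques counted. ED50 is the concentration reducing plaque number by 50%.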

Nc1nc(O)c2ncn(COCC(O)CO)c2n1 (stereo not drawn)
EC50 (Human alphaherpesvirus 2 [1]): 6 µg/mL (≈ 23.5 µM)
EC50 (Human alphaherpesvirus 1 [2]): 3 µg/mL (≈ 11.8 µM)

Nc1nc(O)c2ncn(COCC(O)CO)c2n1 (single isomer, unassigned; form 1) [listing 1 of 2 here]
EC50 (Human alphaherpesvirus 2 [3]): 25 µg/mL (≈ 97.9 µM)
Average survival (Human alphaherpesvirus 1 [4]): 7.5 days
Survivors (Human alphaherpesvirus 1 [5]): 0
Average survival (Human alphaherpesvirus 1 [6]): 6.3 days
Survivors (Human alphaherpesvirus 1 [7]): 1
EC50 (Human alphaherpesvirus 1 [2]): 25 µg/mL (≈ 97.9 µM)
Average survival (Human alphaherpesvirus 1 [8]): 6.5 days
Inhibition (Human alphaherpesvirus 1 [9]): 7%
Inhibition [10]: 0%
Survivors (Human alphaherpesvirus 1 [11]): 1

Nc1nc(O)c2ncn(COCC(O)CO)c2n1 (single isomer, unassigned; form 1) [listing 2 of 2 here]
ED50 (Human betaherpesvirus 5): inactive

Source: ChEMBL document CHEMBL1123083, “Synthesis and antiherpetic activity of (S)-, (R)-, and (+/-)-9-[(2,3-dihydroxy-1-propoxy)methyl]guanine, linear isomers of 2'-nor-2'-deoxyguanosine” (J Med Chem, 1985)
